{
  "source": "ChEMBL document CHEMBL4376883",
  "about": "“Discovery and Optimization of Small Molecules Targeting the Protein-Protein Interaction of Heat Shock Protein 90 (Hsp90) and Cell Division Cycle 37 as Orally Active Inhibitors for the Treatment of Colorectal Cancer” (J Med Chem, 2020)",
  "key": {"[1]": {"assay": "Stability of the compound in human plasma assessed as parent compound remaining at 1 uM measured after 30 mins by LC-MS/MS analysis", "type": "ADME, cell-free", "conditions": "read-out: Stability; call rule not given here", "procedure,_shortened": "(§1)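 Compound diluted from 10 mM DMSO stock to 1 μM in mouse or human plasma and held at 37 °C in a water bath. Reactions were stopped with acetonitrile at 0, 10, 30, 60 and 90 min. Parent compound was quantified by LC-MS/MS as % remaining.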"}, "Heat shock protein HSP90": {"target": "Heat shock protein HSP90 (Homo sapiens, UniProt P07900+P08238)", "assay": "Binding affinity to recombinant […] biotinylated-HSP90 N-terminal domain (9 to 236 residues) (unknown origin) expressed in Escherichia coli BL21 (DE3) by biolayer interferometry", "procedure,_shortened": "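Biotinylated Hsp90 (100 µg/mL) loaded onto streptavidin sensors prewetted 10 min in PBS with 0.05% BSA and 0.01% Tween 20. Analyte binding measured at 28 °C. Double reference subtraction applied; data fitted to a 1:1 model with K_D = K_off/K_on.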"}, "[2]": {"assay": "Stability of the compound in human plasma assessed as parent compound remaining at 1 uM measured immediately by LC-MS/MS analysis", "type": "ADME, cell-free", "conditions": "read-out: Stability", "procedure,_shortened": "as §1"}, "[3]": {"assay": "Distribution coefficient, log D of the compound at pH 7.4 by potentiometric titration method", "type": "physicochemical", "conditions": "octanol/water", "procedure,_shortened": "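log D at pH 7.4 measured by potentiometric titration on a Gemini Profiler.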"}, "Glucocorticoid receptor [4]": {"target": "T1, Glucocorticoid receptor (Homo sapiens, UniProt P04150)", "T1 sequence (P04150 whole entry)": "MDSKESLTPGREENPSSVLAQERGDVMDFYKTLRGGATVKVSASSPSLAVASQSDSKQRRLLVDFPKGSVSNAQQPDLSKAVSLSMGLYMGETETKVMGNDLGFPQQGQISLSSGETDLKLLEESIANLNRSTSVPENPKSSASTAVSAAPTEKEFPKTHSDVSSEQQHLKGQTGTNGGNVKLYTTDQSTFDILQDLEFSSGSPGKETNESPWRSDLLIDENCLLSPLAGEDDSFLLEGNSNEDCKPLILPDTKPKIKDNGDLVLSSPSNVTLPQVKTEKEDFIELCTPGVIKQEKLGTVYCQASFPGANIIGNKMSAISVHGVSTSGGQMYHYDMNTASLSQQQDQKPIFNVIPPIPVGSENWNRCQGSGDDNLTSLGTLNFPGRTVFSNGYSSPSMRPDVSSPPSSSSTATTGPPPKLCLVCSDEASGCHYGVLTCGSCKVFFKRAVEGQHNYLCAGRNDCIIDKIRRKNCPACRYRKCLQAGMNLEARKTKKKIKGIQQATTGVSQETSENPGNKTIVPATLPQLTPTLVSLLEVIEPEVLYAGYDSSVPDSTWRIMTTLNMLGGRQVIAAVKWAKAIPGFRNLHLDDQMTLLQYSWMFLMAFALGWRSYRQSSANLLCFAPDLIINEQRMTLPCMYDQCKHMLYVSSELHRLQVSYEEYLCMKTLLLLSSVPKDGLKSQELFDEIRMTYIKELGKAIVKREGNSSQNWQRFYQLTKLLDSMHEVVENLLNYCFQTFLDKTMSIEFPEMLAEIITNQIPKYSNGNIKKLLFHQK", "assay": "Effect on glucocorticoid receptor phosphorylation in human HCT116 cells at 10 uM measured up to 48 hrs by Western blot analysis", "type": "ADME, cell-based", "procedure,_shortened": "(§2)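 HCT116 cells treated with 0, 1, 5 or 10 µM for 24 h, or with 10 µM for 0, 4, 12, 24 or 48 h. Lysates separated by SDS-PAGE and blotted. Membranes blocked in 5% milk, primary antibodies overnight at 4 °C, HRP secondaries, chemiluminescent detection.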"}, "[5]": {"assay": "Clearance in mouse liver microsomes at 10 uM preincubated for 5 mins followed by NADPH addition by LC-MS/MS analysis", "type": "ADME, Microsome", "conditions": "read-out: CLH", "procedure,_shortened": "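Compound at 10 µM preincubated 5 min at 37 °C with human or mouse liver microsomes (0.5 mg/mL) in 100 mM phosphate, pH 7.4. Reaction started with 1 mM NADPH, stopped with cold acetonitrile, centrifuged and analysed by LC-MS/MS.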"}, "Glucocorticoid receptor [6]": {"target": "T1, Glucocorticoid receptor", "assay": "Effect on glucocorticoid receptor in human HCT116 cells at 10 uM measured up to 48 hrs by Western blot analysis", "type": "ADME, cell-based", "procedure,_shortened": "as §2"}, "[7]": {"assay": "Half life in tumor of human HCT116 cells xenografted BALB/c mouse at 80 mg/kg, po administered as single dose by LC-MS/MS analysis", "type": "ADME, organism-based, Neoplasm", "procedure,_shortened": "(§3)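 Single oral dose of 80 mg/kg given to BALB/c nude mice (n = 6 per group) carrying flank HCT116 xenografts. Blood and tumor were collected at 0, 0.25, 0.5, 1, 2, 4, 8, 12 and 24 h. Blood went into heparinized tubes and was spun at 3000 rpm for 10 min to give plasma. Samples were stored at -80 °C, then drug levels in plasma and tumor were measured by LC-MS/MS.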"}, "[8]": {"assay": "Stability of the compound in mouse plasma assessed as parent compound remaining at 1 uM measured after 60 mins by LC-MS/MS analysis", "type": "ADME, cell-free", "conditions": "read-out: Stability", "procedure,_shortened": "as §1"}, "HCT-116 [9]": {"tested_on": "HCT-116", "assay": "Effect on total phosphorylated CDC37 expression in human HCT116 cells at 10 uM measured up to 48 hrs by Western blot analysis", "type": "ADME, cell-based", "conditions": "hct-116, 48 h", "procedure,_shortened": "as §2"}, "[10]": {"assay": "Permeability of the compound at pH 7.4 by PAMPA", "type": "ADME", "conditions": "read-out: permeability", "procedure,_shortened": "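Permeability coefficient (Pe) was measured at pH 7.4 by double-sink PAMPA.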"}, "L02": {"tested_on": "L02", "assay": "Cytotoxicity against human L02 cells measured after 72 hrs by CCK8 assay", "type": "functional, cell-based", "conditions": "L02, 72 h", "procedure,_shortened": "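Cells grown in RPMI 1640 with 10% FBS at 37 °C, 5% CO2; STR-authenticated and mycoplasma-checked. Seeded at 3000-5000 cells/well and left 24 h. Serial compound dilutions added for 72 h, with matched DMSO as control. Viability read by CCK8 kit using the standard protocol. IC50 values derived from at least three parallel experiments.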"}, "[11]": {"assay": "Stability of the compound in mouse plasma assessed as parent compound remaining at 1 uM measured immediately by LC-MS/MS analysis", "type": "ADME, cell-free", "conditions": "read-out: Stability", "procedure,_shortened": "as §1"}, "HCT-116 [12]": {"tested_on": "HCT-116", "assay": "Effect on CDC37 expression in human HCT116 cells up to 10 uM measured after 24 hrs by Western blot analysis", "type": "cell-based", "conditions": "hct-116, 24 h", "procedure,_shortened": "as §2"}, "[13]": {"assay": "AUC (0 to t) in plasma of human HCT116 cells xenografted BALB/c mouse at 80 mg/kg, po administered as single dose by LC-MS/MS analysis", "type": "ADME, organism-based", "procedure,_shortened": "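Tumour-bearing mice (n = 6 per group) given one oral dose of 80 mg/kg. Blood and tumour collected into heparinized tubes at 0, 0.25, 0.5, 1, 2, 4, 8, 12 and 24 h. Plasma obtained by centrifugation at 3000 rpm for 10 min. Samples stored at -80 °C and quantified by LC-MS/MS.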"}, "[14]": {"assay": "Half life in plasma of human HCT116 cells xenografted BALB/c mouse at 80 mg/kg, po administered as single dose by LC-MS/MS analysis", "type": "ADME, organism-based", "procedure,_shortened": "as §3"}, "[15]": {"assay": "Tmax in tumor of human HCT116 cells xenografted BALB/c mouse at 80 mg/kg, po administered as single dose by LC-MS/MS analysis", "type": "ADME, organism-based, Neoplasm", "procedure,_shortened": "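HCT116-xenografted mice (n = 6 per group) received a single oral 80 mg/kg dose. Blood and tumor were sampled at 0 to 24 h. Plasma was obtained by centrifugation at 3000 rpm for 10 min. Samples were stored at −80 °C and quantified by LC-MS/MS.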"}},
  "data": [
    {"smiles": "Cc1cc(C)c(S(=O)(=O)N(CC(=O)O)c2ccc(Nc3ccnc(N4CCNCC4)n3)cc2)c(C)c1", "values": [
      {"measurement": "remaining at 0.5 h, 1 µM", "setting": "[1]", "value": 104, "unit": "%"},
      {"measurement": "Kd", "setting": "Heat shock protein HSP90", "value": 0.5, "unit": "µM"},
      {"measurement": "remaining at 0 min, 1 µM", "setting": "[2]", "value": 100, "unit": "%"},
      {"measurement": "logD", "setting": "[3]", "value": 1.93},
      {"measurement": "Activity", "setting": "Glucocorticoid receptor [4]", "value": "Non-Toxic"},
      {"measurement": "microsomal CLint at 10 µM", "setting": "[5]", "value": 10.3, "unit": "µL/min/mg"},
      {"measurement": "Activity", "setting": "Glucocorticoid receptor [6]", "value": "Non-Toxic"},
      {"measurement": "half-life", "setting": "[7]", "value": 4.66, "unit": "h"},
      {"measurement": "remaining at 1 h, 1 µM", "setting": "[8]", "value": 101, "unit": "%"},
      {"measurement": "Activity", "setting": "HCT-116 [9]", "value": "Non-Toxic"},
      {"measurement": "Papp", "setting": "[10]", "value": 104, "unit": "×10⁻⁶ cm/s"},
      {"measurement": "IC50", "setting": "L02", "value": "> 50", "unit": "µM"},
      {"measurement": "remaining at 0 min, 1 µM", "setting": "[11]", "value": 100, "unit": "%"},
      {"measurement": "Activity", "setting": "HCT-116 [12]", "value": "Non-Toxic"},
      {"measurement": "AUC(0-t)", "setting": "[13]", "value": 533, "unit": "µg·h/mL"},
      {"measurement": "half-life", "setting": "[14]", "value": 1.46, "unit": "h"},
      {"measurement": "Tmax", "setting": "[15]", "value": 1, "unit": "h"}
    ]}
  ]
}
